Tested on: Caco-2 cells
Test: Caco-2 cellular uptake study
Format: in vitro ADME, human
Conditions: verapamil 50 µg/ml, 1 or 3 h
In short: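 Caco-2 cells (DMEM, 20% FBS, 37 °C, 5% CO2) seeded at 5 × 10⁴/well and grown 24 h. Test compound as SNEDDS or solution (equivalent CTX 5 µg/ml) given with verapamil 50 µg/ml, 1 or 3 h at 37 °C. Washed three times with ice-cold PBS, sonicated in water (100 W), lysed, spun 13,000 rpm 10 min. CTX by HPLC; handling matched the no-inhibitor uptake arm.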

Change of Caco-2 uptake after adding P-gp inhibitor: no significant difference
Compound: CO[C@H]1C(=O)[C@]2(C)[C@@H](OC)C[C@H]3OC[C@@]3(OC(C)=O)[C@H]2[C@H](OC(=O)c2ccccc2)[C@]2(O)C[C@H](OC(=O)[C@H](O)[C@@H](NC(=O)OC(C)(C)C)c3ccccc3)C(C)=C1C2(C)C [CTX, cabazitaxel]

Reference: publication PMC11017284 (Asian Journal of Pharmaceutical Sciences, 2024)
